Data reported in ChEMBL document CHEMBL3098051, “Rational design and synthesis of novel dibenzo[b,d]furan-1,2,3-triazole conjugates as potent inhibitors of Mycobacterium tuberculosis” (Eur J Med Chem, 2014).
Converted amounts (≈) assume the structure as drawn.

What was measured:
[1] = test system: Mycobacterium tuberculosis; experiment: Antimycobacterial activity against Mycobacterium tuberculosis H37Rv ATCC 27294 assessed as parasite growth inhibition after 28 days by agar dilution method; type: functional; conditions: H37Rv ATCC 27294, 672 h
In short: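 Inoculum from fresh Middlebrook 7H11 agar slants with OADC supplement, adjusted to 1 mg/mL wet weight in 0.05% Tween 80 saline and diluted to about 10^7 cfu/mL. Suspension was spotted onto 7H11 agar tubes containing 10-fold serial drug dilutions and incubated at 37 °C. Read at 28 days. MIC was the lowest concentration completely inhibiting growth, run in triplicate at pH 7.40.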

[2] = Cytotoxicity against HEK293T cells at 50 ug/ml after 72 hrs by MTT assay; type: cell-based, HEK-293T; conditions: human, read-out: INH
[3] = Selectivity index, ratio of IC50 for HEK293T cells to MIC for Mycobacterium tuberculosis H37Rv ATCC 27294; type: toxicity, cell-based, HEK-293T; conditions: human, read-out: Selectivity Index
In short: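 SI was taken as the approximated IC50 in HEK293T cells (72 h MTT) relative to MIC against H37Rv (agar dilution, 28 days). SI above 10 was counted as nontoxic.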

HEK-293T = experiment: Cytotoxicity against HEK293T cells after 72 hrs by MTT assay; type: cell-based; conditions: Homo sapiens
In short: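 Human embryonic kidney 293T cells were exposed to compound for 72 h. Viability was read by cellular conversion of MTT to formazan, and percentage growth of cells was reported.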

`CCOC(=O)Cn1cc(-c2ccc3oc4ccccc4c3c2)nn1` showed an MIC [1] of 1.56 µg/mL (≈ 4.85 µM), a cytotoxicity at 72 h, 50 ug/ml [2] of 38.8% and a selectivity ratio [3] of over 25. It also gave an IC50 (HEK-293T) of over 50 µg/mL.

`OCCCCn1cc(-c2ccc3oc4ccccc4c3c2)nn1` gave an MIC [1] of 50 µg/mL (≈ 163 µM), a cytotoxicity at 72 h, 50 ug/ml [2] of 21.9% and a selectivity ratio [3] of 1. For the same compound, the IC50 (HEK-293T) was over 50 µg/mL.

`c1ccc(Cn2cc(-c3ccc4oc5ccccc5c4c3)nn2)cc1` showed an MIC [1] of 50 µg/mL (≈ 154 µM), a cytotoxicity at 72 h, 50 ug/ml [2] of 36.1% and a selectivity ratio [3] of 1. For the same compound, the IC50 (HEK-293T) was over 50 µg/mL.

`COc1cccc(Cn2cc(-c3ccc4oc5ccccc5c4c3)nn2)c1` showed an MIC [1] of 0.78 µg/mL (≈ 2.19 µM), a cytotoxicity at 72 h, 50 ug/ml [2] of 62.1% and a selectivity ratio [3] of 25. The IC50 (HEK-293T) was under 50 µg/mL.

In the case of `COc1ccc(Cn2cc(-c3ccc4oc5ccccc5c4c3)nn2)cc1`, the MIC [1] is reported as 3.12 µg/mL (≈ 8.78 µM), the cytotoxicity at 72 h, 50 ug/ml [2] is reported as 52.7% and the selectivity ratio [3] is reported as 16. The IC50 (HEK-293T) was 50 µg/mL (≈ 141 µM).

`Brc1ccc(Cn2cc(-c3ccc4oc5ccccc5c4c3)nn2)cc1` showed an MIC [1] of 0.78 µg/mL (≈ 1.93 µM), a cytotoxicity at 72 h, 50 ug/ml [2] of 27.8% and a selectivity ratio [3] of over 25. It also gave an IC50 (HEK-293T) of over 50 µg/mL.

In the case of `Brc1cccc(Cn2cc(-c3ccc4oc5ccccc5c4c3)nn2)c1`, the MIC [1] is reported as 6.25 µg/mL (≈ 15.5 µM), the cytotoxicity at 72 h, 50 ug/ml [2] is reported as 12% and the selectivity ratio [3] is reported as over 10. The IC50 (HEK-293T) was over 50 µg/mL.

For `O=[N+]([O-])c1ccc(Cn2cc(-c3ccc4oc5ccccc5c4c3)nn2)cc1`, the MIC [1] was 50 µg/mL (≈ 135 µM), the cytotoxicity at 72 h, 50 ug/ml [2] was 46.3% and the selectivity ratio [3] was 1. The IC50 (HEK-293T) was 50 µg/mL (≈ 135 µM).

`COC(=O)c1ccc(Cn2cc(-c3ccc4oc5ccccc5c4c3)nn2)cc1` showed an MIC [1] of 25 µg/mL (≈ 65.2 µM), a cytotoxicity at 72 h, 50 ug/ml [2] of 58.1% and a selectivity ratio [3] of 1. It also gave an IC50 (HEK-293T) of under 50 µg/mL.

For `Cc1ccc(C(C)n2cc(-c3ccc4oc5ccccc5c4c3)nn2)cc1` (centres undefined), the MIC [1] was 3.12 µg/mL (≈ 8.83 µM), the cytotoxicity at 72 h, 50 ug/ml [2] was 43.1% and the selectivity ratio [3] was 16. For the same compound, the IC50 (HEK-293T) was 50 µg/mL (≈ 141 µM).

For `COc1ccc(C(C)n2cc(-c3ccc4oc5ccccc5c4c3)nn2)cc1` (centres undefined), the MIC [1] was 3.12 µg/mL (≈ 8.45 µM), the cytotoxicity at 72 h, 50 ug/ml [2] was 18.9% and the selectivity ratio [3] was over 16. For the same compound, the IC50 (HEK-293T) was over 50 µg/mL.

In the case of `CC(c1ccc([N+](=O)[O-])cc1)n1cc(-c2ccc3oc4ccccc4c3c2)nn1` (centres undefined), the MIC [1] is reported as 25 µg/mL (≈ 65 µM), the cytotoxicity at 72 h, 50 ug/ml [2] is reported as 38.9% and the selectivity ratio [3] is reported as 2. The IC50 (HEK-293T) was over 50 µg/mL.

In the case of `CC(c1ccc2oc3ccccc3c2c1)n1cc(-c2ccc3oc4ccccc4c3c2)nn1` (centres undefined), the MIC [1] is reported as 50 µg/mL (≈ 116 µM), the cytotoxicity at 72 h, 50 ug/ml [2] is reported as 52.6% and the selectivity ratio [3] is reported as 1. For the same compound, the IC50 (HEK-293T) was 50 µg/mL (≈ 116 µM).

`CC(c1ccc2sc3ccccc3c2c1)n1cc(-c2ccc3oc4ccccc4c3c2)nn1` (centres undefined) showed an MIC [1] of 25 µg/mL (≈ 56.1 µM), a cytotoxicity at 72 h, 50 ug/ml [2] of 61.1% and a selectivity ratio [3] of 1. For the same compound, the IC50 (HEK-293T) was under 50 µg/mL.

`CC[C@@H](CO)NCCN[C@@H](CC)CO` [ETHAMBUTOL] gave an MIC [1] of 3.13 µg/mL (≈ 15.3 µM).

`NNC(=O)c1ccncc1` [ISONIAZID] gave an MIC [1] of 0.1 µg/mL (≈ 0.729 µM).

In the case of `CO[C@H]1/C=C/O[C@@]2(C)Oc3c(C)c(O)c4c(O)c(c(/C=N/N5CCN(C)CC5)c(O)c4c3C2=O)NC(=O)/C(C)=C\C=C\[C@H](C)[C@H](O)[C@@H](C)[C@@H](O)[C@@H](C)[C@H](OC(C)=O)[C@@H]1C` [RIFAMPIN], the MIC [1] is reported as 0.2 µg/mL (≈ 0.243 µM).
